Here are results for five compounds from paper PMC9447421 (FASEB BioAdvances, 2022).

In general, EC50 refers to the midpoint of the concentration-response curve.

Assay [1] has as its system canonical Gβγ‐PLC signaling pathway activated by T2Rs (T2R1). It counts as cell-based, Astyanax mexicanus. The settings on record: T2R1 cells; blocker 10 μM, 30 min pretreatment; brine shrimp 5 mg/ml. In a few lines: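 HEK293T cells stably expressing FLAG-tagged fish T2R1, selected in hygromycin (200 μg/ml). Brine shrimp (300 mg ground food per 10 ml) and blockers prepared in assay buffer (1X HBSS, 20 mM HEPES). Cells loaded with Fluo-4 NW, 35 min at 37°C then 35 min at room temperature. Compounds added robotically on a FlexStation 3. Signal baseline-subtracted against parental HEK293T cells and reported as ΔRFU.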

In another assay the target is T1, A. mexicanus T2R4 (Astyanax mexicanus, UniProt A0A3B1ICP8).
T1 sequence (A0A3B1ICP8 2-338): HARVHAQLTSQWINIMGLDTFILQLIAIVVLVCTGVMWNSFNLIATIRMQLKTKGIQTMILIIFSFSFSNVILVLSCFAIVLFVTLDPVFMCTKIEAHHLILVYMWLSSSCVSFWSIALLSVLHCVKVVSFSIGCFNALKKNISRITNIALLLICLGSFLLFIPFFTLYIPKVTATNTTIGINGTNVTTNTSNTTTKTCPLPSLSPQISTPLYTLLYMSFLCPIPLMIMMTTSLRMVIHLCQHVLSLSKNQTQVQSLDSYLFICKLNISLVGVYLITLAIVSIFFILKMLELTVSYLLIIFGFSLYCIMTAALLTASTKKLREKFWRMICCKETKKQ
In words: Calcium mobilization assay, HEK293T cells stably expressing T2R4. It counts as cell-based. A general note: A change in cytosolic calcium serves as a functional read-out for many receptors and channels.

In assay [2] the test system is hT2R4. As to conditions: human T2R4; cited from earlier work.
The subject of another assay is hT2R1. As to conditions: human T2R1; cited from earlier work.
Assay [3] deals with hT2R4. As to conditions: human T2R4; cited from earlier work. This is another data set of the same source.

Counter-ions that a name gives are not always drawn.

`COc1ccc2c(c1)CC[C@@H]1[C@@H]2CC[C@]2(C)[C@@H](NCCCCCCN3C(=O)CCC3=O)CC[C@@H]12` [U73343]: the “Effect of pretreatment on brine shrimp-induced calcium mobilization” value in assay [1] is “no significant differences”. For the compound `COc1ccc2c(c1)[C@]13CCCC[C@@H]1[C@H](C2)N(C)CC3` [DXM, dextromethorphan], the EC50 at A. mexicanus T2R4 amounted to 1430 µM. Further, the “Activation of hT2R4” value with hT2R4 [2] was “does not activate”. For `O=C1OC2(c3ccccc31)c1ccc(O)c(O)c1Oc1c2ccc(O)c1O` [gallein, Gallein], in assay [1], the “Effect of pretreatment on brine shrimp-induced calcium mobilization” value is on record as “significant decrease in calcium mobilization”. With `C=C[C@H]1C[N@@]2CC[C@H]1C[C@H]2[C@H](O)c1ccnc2ccc(OC)cc12` [quinine, quinine hydrochloride], in the assay with hT2R1, the “Activation of hT2R1” value is “does not activate”. The “Effect on hT2R4 expression (pharmacological chaperone)” value with hT2R4 [3] is recorded as “acts intracellularly to enhance hT2R4 expression”. On to `COc1ccc2c(c1)CC[C@@H]1[C@@H]2CC[C@]2(C)[C@@H](NCCCCCCN3C(=O)C=CC3=O)CC[C@@H]12` [U73122], for which the “Effect of pretreatment on brine shrimp-induced calcium mobilization” value in assay [1] is “significant decrease in calcium mobilization”.
